Measurements reported in ChEMBL document CHEMBL1143862, “Backbone cyclic peptidomimetic melanocortin-4 receptor agonist as a novel orally administrated drug lead for treating obesity” (J Med Chem, 2008).
Numbered stars: 1 amine (or outer) side, 2 acyl side, 3 side chain; on linkers, the order of the positions; unused ones are H or OH. Bridge positions count the residues as written; N and C are the ends. Square brackets hold non-standard residues; d marks the D form. Peptide text beside a SMILES is read from it. NGly(3-aminopropyl) = O=C(CN(CCCN[*:3])[*:1])[*:2]; N(2-Aminoethyl)Gly = O=C(CN(CCN[*:3])[*:1])[*:2]; Adipoyl = O=C(CCCCC(=O)[*:2])[*:1]; Suc = O=C(CCC(=O)[*:2])[*:1]

Experiments:
Melanocortin receptor 3 = Melanocortin receptor 3 (Mus musculus, UniProt P33033); assay: Agonist activity at mouse MC3R expressed in HEK293 cells; format: functional, cell-based
Chain of Melanocortin receptor 3 (P33033 whole entry): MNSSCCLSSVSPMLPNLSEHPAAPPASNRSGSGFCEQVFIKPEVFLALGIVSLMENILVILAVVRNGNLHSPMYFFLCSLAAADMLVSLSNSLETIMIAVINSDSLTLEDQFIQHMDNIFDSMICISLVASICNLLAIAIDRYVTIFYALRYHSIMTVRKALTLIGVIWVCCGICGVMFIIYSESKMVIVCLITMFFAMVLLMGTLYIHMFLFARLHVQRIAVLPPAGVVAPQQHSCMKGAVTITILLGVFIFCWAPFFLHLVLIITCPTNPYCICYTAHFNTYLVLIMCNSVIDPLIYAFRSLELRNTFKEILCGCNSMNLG
Procedure, shortened: (§1)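 HEK-293 cells stably expressing each melanocortin receptor were transfected with a CRE/β-galactosidase reporter. At 48 h post-transfection, cells were stimulated for 6 h with peptide (10^-4 to 10^-12 M) or 10^-4 M forskolin in DMEM containing 0.1 mg/mL BSA and 0.1 mM IBMX. Lysates were read with ONPG at OD 405 and normalized to protein (OD 595) and to forskolin response. Efficacy is expressed relative to NDP-MSH maximal stimulation.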

[1] = molecular target: Melanocortin receptor 4 (Mus musculus) (UniProt P56450); assay: Stimulation of mouse MC4R expressed in HEK293 cells relative to NDP-MSH; format: cell-based; procedure, shortened: as §1
Chain of Melanocortin receptor 4 (Mus musculus) (P56450 whole entry): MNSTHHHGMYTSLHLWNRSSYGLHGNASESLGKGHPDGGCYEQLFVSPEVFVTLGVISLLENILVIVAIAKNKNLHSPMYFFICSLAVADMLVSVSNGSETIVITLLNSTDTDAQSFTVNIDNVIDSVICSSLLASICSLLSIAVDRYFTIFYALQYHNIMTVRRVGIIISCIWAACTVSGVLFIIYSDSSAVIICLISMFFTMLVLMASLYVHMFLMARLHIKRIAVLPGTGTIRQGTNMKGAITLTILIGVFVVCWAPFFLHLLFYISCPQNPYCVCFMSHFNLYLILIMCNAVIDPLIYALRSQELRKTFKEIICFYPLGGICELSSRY

[2] = molecular target: Melanocortin receptor 5 (Mus musculus) (UniProt P41149); assay: Stimulation of mouse MC5R expressed in HEK293 cells relative to NDP-MSH; format: cell-based; procedure, shortened: as §1
Chain of Melanocortin receptor 5 (Mus musculus) (P41149 whole entry): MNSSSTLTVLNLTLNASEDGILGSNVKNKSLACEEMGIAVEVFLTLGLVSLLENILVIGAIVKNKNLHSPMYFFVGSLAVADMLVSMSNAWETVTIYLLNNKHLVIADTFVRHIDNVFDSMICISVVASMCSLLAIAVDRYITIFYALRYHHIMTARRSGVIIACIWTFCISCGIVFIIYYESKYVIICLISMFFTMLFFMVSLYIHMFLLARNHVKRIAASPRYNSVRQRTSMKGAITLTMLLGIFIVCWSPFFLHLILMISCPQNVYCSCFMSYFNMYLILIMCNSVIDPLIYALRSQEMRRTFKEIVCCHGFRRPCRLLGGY

Melanocortin receptor 5 = Melanocortin receptor 5 (Mus musculus, UniProt P41149); assay: Agonist activity at mouse MC5R expressed in HEK293 cells; format: functional, cell-based; procedure, shortened: as §1
Chain of Melanocortin receptor 5 (P41149 whole entry): as above

Melanocortin receptor 4 [3] = molecular target: Melanocortin receptor 4 (Homo sapiens, UniProt P32245); assay: Displacement of [125I]NDP-alpha-MSH from MC4R
Chain of Melanocortin receptor 4 (Homo sapiens, UniProt P32245) (P32245 whole entry): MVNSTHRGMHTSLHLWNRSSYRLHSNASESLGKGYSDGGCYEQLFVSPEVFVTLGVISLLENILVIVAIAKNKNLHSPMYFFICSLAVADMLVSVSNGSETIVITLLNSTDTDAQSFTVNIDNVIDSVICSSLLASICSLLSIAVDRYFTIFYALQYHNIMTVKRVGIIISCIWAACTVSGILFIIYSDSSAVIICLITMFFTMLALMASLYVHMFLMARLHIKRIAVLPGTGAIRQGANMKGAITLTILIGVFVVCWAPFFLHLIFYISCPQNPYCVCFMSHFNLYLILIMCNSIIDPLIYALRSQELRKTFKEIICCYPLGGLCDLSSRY

[4] = molecular target: Melanocyte-stimulating hormone receptor (Mus musculus, UniProt Q01727); assay: Agonist activity at mouse MC1R expressed in HEK293 cells; format: functional, cell-based; procedure, shortened: as §1
Chain of Melanocyte-stimulating hormone receptor (Q01727 whole entry): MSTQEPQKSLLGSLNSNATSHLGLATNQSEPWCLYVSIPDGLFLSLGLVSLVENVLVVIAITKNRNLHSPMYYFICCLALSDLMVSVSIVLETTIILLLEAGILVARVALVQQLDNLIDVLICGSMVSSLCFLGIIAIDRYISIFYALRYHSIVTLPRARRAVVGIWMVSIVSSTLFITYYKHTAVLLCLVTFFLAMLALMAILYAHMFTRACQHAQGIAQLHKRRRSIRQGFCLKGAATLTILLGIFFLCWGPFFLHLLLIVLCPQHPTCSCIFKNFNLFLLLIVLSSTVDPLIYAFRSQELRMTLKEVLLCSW

Melanocortin receptor 4 [5] = molecular target: Melanocortin receptor 4 (Mus musculus, UniProt P56450); assay: Agonist activity at mouse MC4R expressed in HEK293 cells; format: functional, cell-based; procedure, shortened: as §1
Chain of Melanocortin receptor 4 (Mus musculus, UniProt P56450) (P56450 whole entry): as the sequence (P56450 whole entry) above

[6] = molecular target: Melanocyte-stimulating hormone receptor (Mus musculus) (UniProt Q01727); assay: Stimulation of mouse MC1R expressed in HEK293 cells relative to NDP-MSH; format: cell-based; procedure, shortened: as §1
Chain of Melanocyte-stimulating hormone receptor (Mus musculus) (Q01727 whole entry, looked up): as the sequence (Q01727 whole entry) above

[7] = molecular target: Melanocortin receptor 3 (Mus musculus) (UniProt P33033); assay: Stimulation of mouse MC3R expressed in HEK293 cells relative to NDP-MSH; format: cell-based; procedure, shortened: as §1
Chain of Melanocortin receptor 3 (Mus musculus) (P33033 whole entry): as the sequence (P33033 whole entry) above

[8] = Permeability across human Caco-2 cells; format: ADME, cell-based
Procedure, shortened: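 Caco-2 cells (passage 60–66) were seeded on 0.4 µm polycarbonate inserts and used 21–23 days later at stable TEER (300–500 Ωcm²). After 30 min buffer pre-incubation at 37 °C with shaking, compound was added apically.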

[9] = Biodistribution in rat brain at 10 mg/kg, po after 8 hrs; format: ADME, organism-based; set-up: dose 10 mg/kg, route oral; conditions: read-out: Drug uptake
Procedure, shortened: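 Rats were dosed at 10 mg/kg, iv or po. Brain was collected 8 h after dosing and extracted by a single protein precipitation (90% acetonitrile/10% formic acid, then 50 mM ammonium formate). Peptide was quantified by validated LC-MS/MS and expressed as […] tissue.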

[10] = Half life in Wistar rat plasma at 1 mg/kg, iv and 10 mg/kg, po; format: ADME, organism-based
Procedure, shortened: (§2)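 Conscious male Wistar rats with a jugular vein cannula implanted 24 h beforehand received peptide dissolved in water, as an iv bolus of 1 mg/kg (n = 5) or orally at 10 mg/kg (n = 2). Heparinized blood was sampled at several times up to 24 h. Plasma was separated at 4 °C, stored at -70 °C and analysed by HPLC-MS. Parameters came from noncompartmental analysis.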

[11] = AUC in Wistar rat plasma at 1 mg/kg, iv and 10 mg/kg, po; format: ADME, organism-based; procedure, shortened: as §2
[12] = Cmax in Wistar rat plasma at 10 mg/kg, po; format: ADME, organism-based; set-up: dose 10 mg/kg, route oral; procedure, shortened: as §2
Mus musculus [13] = assay: Effect on weight gain in ICR:Hsd (CD1) mouse at 0.5 mg/kg/day, po after 12 days relative to control; format: functional
Procedure, shortened: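 Mice (n = 9) were weighed daily, then given a daily oral gavage (5 mL/kg) of peptide at 100 µg/ml or water vehicle. Weight change from day 0 was expressed as mean ± SEM and compared with controls by Student's t-test.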

[14] = Tmax in Wistar rat plasma at 10 mg/kg, po; format: ADME, organism-based; set-up: dose 10 mg/kg, route oral; procedure, shortened: as §2
[15] = Volume of distribution at steady state in Wistar rat plasma at 1 mg/kg, iv and 10 mg/kg, po; format: ADME, organism-based; conditions: read-out: Vdss; procedure, shortened: as §2
[16] = Tmax in Wistar rat plasma at 1 mg/kg, iv; format: ADME, organism-based; set-up: dose 1 mg/kg, route intravenous; procedure, shortened: as §2
Rattus norvegicus = assay: Bioavailability in Wistar rat plasma at 1 mg/kg, iv and 10 mg/kg, po; format: ADME, organism-based; conditions: in vivo; procedure, shortened: as §2
[17] = Cmax in Wistar rat plasma at 1 mg/kg, iv; format: ADME, organism-based; set-up: dose 1 mg/kg, route intravenous; procedure, shortened: as §2
Mus musculus [18] = assay: Reduction of food consumption in ICR:Hsd (CD1) mouse at 0.5 mg/kg, po after 1 hr relative to control; format: functional; set-up: scale not given: the % may be the effect or the level left
Procedure, shortened: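 Male ICR:Hsd (CD-1) mice, 7–8 weeks old and individually caged, were fasted 16 h and then gavaged once (5 mL/kg) with peptide at 100 µg/ml or with water vehicle (n = 24). Fixed food portions were given immediately and reweighed at 1, 2, 3, 4 and 5 h. Results are mean ± SEM, analysed by RM ANOVA with Tukey's test.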

[19] = Elimination half life in rat; format: ADME, tissue-based; conditions: plasma; procedure, shortened: as §2

Structure (SMILES) | EC50 (Melanocortin receptor 3) | Efficacy [1] | Efficacy [2] | EC50 (Melanocortin receptor 5) | EC50 [4] | EC50 (Melanocortin receptor 4 [5]) | Efficacy [6] | Efficacy [7] | Papp [8] | other results
N=C(N)NCCC[C@@H]1NC(=O)[C@@H](Cc2ccccc2)NC(=O)[C@H](Cc2ccccc2)NC(=O)c2ccccc2C(=O)NCCN(CC(N)=O)C(=O)[C@H](Cc2c[nH]c3ccccc23)NC1=O | 20500 nM | 100% | 100% | 390 nM | 550 nM | 150 nM | 100% | 100% | – | IC50 (Melanocortin receptor 4 [3]): 100 nM
N=C(N)NCCC[C@@H]1NC(=O)[C@@H](Cc2ccccc2)NC(=O)[C@H](Cc2ccccc2)NC(=O)CCCC(=O)NCCN(CC(N)=O)C(=O)[C@H](Cc2c[nH]c3ccccc23)NC1=O | 1460 nM | 100% | 100% | 20 nM | 120 nM | 18 nM | 100% | 100% | 21 ×10⁻⁶ cm/s | –
N=C(N)NCCC[C@H](NC(=O)[C@H](Cc1c[nH]c2ccccc12)NC(=O)CN)C(=O)N[C@H](Cc1ccccc1)C(=O)N[C@@H](Cc1ccccc1)C(=O)O | – | – | – | – | – | – | – | – | 12 ×10⁻⁶ cm/s | –
N=C(N)NCCC[C@@H]1NC(=O)[C@@H](Cc2ccccc2)NC(=O)[C@H](Cc2ccccc2)NC(=O)CCC(=O)NCCN(CC(N)=O)C(=O)[C@H](Cc2c[nH]c3ccccc23)NC1=O (F[dF]RW[N(2-Aminoethyl)Gly]-NH2; linker N-5 via Suc) | 770 nM | 100% | 100% | 7 nM | 64 nM | 4 nM | 100% | 100% | 17.8 ×10⁻⁶ cm/s | concentration at 8 h [9]: 4700 ng/g; half-life [10]: > 105 min; AUC [11]: 416 ng·h/mL; Cmax [12]: 202 ng/mL; Activity (Mus musculus [13]): 2.8%; Tmax [14]: 37 min; Vd [15]: 2.1 L/kg; Tmax [16]: 5 min; F (Rattus norvegicus): 8.5%; Cmax [17]: 977 ng/mL; Activity (Mus musculus [18]): 46%; half-life [19]: 100 min
N=C(N)NCCC[C@@H]1NC(=O)[C@@H](Cc2ccccc2)NC(=O)[C@H](Cc2ccccc2)NC(=O)CCCCC(=O)NCCCN(CC(N)=O)C(=O)[C@H](Cc2c[nH]c3ccccc23)NC1=O (F[dF]RW[NGly(3-aminopropyl)]-NH2; linker N-5 via Adipoyl) | 7750 nM | 100% | 100% | 26 nM | 240 nM | 5 nM | 100% | 100% | 19 ×10⁻⁶ cm/s | –
N=C(N)NCCC[C@@H]1NC(=O)[C@@H](Cc2ccccc2)NC(=O)[C@H](Cc2ccccc2)NC(=O)CCC(=O)NCCCN(CC(N)=O)C(=O)[C@H](Cc2c[nH]c3ccccc23)NC1=O (F[dF]RW[NGly(3-aminopropyl)]-NH2; linker N-5 via Suc) | 1260 nM | 100% | 100% | 2 nM | 28 nM | 4 nM | 100% | 100% | 18.8 ×10⁻⁶ cm/s | –
OC[C@@H](O)[C@@H](O)[C@H](O)[C@H](O)CO [MANNITOL] | – | – | – | – | – | – | – | – | 2.05 ×10⁻⁶ cm/s | –
CC(C)NCC(O)COc1cccc2ccccc12 (stereo not given) [PROPRANOLOL] | – | – | – | – | – | – | – | – | 25 ×10⁻⁶ cm/s | –
